Results collected from several papers.
Each line is one published result; the experiments were not run side by side.
Target: Dual specificity tyrosine-phosphorylation-regulated kinase 2 (DYRK2, Homo sapiens, UniProt Q92630)
Residues used in one study (Q92630 1-601): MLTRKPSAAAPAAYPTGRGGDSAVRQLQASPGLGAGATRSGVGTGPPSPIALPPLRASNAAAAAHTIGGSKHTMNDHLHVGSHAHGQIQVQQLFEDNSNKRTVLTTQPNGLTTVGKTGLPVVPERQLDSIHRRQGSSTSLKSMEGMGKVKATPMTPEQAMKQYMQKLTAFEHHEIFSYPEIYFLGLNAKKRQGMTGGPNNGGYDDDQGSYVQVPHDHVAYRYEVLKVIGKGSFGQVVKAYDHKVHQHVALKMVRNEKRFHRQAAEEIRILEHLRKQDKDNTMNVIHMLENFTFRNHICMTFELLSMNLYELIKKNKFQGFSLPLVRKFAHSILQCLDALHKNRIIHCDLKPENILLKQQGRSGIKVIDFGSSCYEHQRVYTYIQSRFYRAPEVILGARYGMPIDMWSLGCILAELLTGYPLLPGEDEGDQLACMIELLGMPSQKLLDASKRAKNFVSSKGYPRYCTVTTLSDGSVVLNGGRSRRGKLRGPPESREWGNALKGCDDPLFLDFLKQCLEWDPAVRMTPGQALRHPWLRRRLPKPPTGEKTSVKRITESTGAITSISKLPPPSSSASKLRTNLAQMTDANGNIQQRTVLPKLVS

C[S+]([O-])c1ccc(-c2nc(-c3ccncc3)c(-c3ccc(F)cc3)[nH]2)cc1 (stereo not shown) — remaining signal (cell-free assay; 0.5 µM): 98.7%
NS(=O)(=O)c1cc(NC(=O)C2(c3ccccc3Cl)CC2)ccc1Oc1cccc(Cl)c1 — remaining binding (cell-free assay; competition with immobilised ligand; 1 µM): 81%
Cn1cncc1C1=CN(c2ncnc3[nH]cnc23)CCS1 — inhibition (enzyme activity; inhibitor; radiometric; 2 µM): 91.2%
CCN(CC)CCNC(=O)c1c(C)[nH]c(/C=C2\C(=O)Nc3ccc(F)cc32)c1C — inhibition (enzyme activity; inhibitor; 10 µM): 36%
O=C(O)c1ccc2c(c1)nc(Nc1cccc(F)c1)c1ccncc12 — remaining activity (enzyme activity; inhibitor; radiometric; 1 µM): 13%
COc1ccc(COc2ccc(Cc3cnc(N)nc3N)cc2OC)cc1 — remaining signal (cell-free assay; 0.5 µM): 105%
Cc1cc(C)c(-n2ccn3nc(-c4cccnc4)cc23)cc1NC(=O)c1cc(C#N)cc(S(F)(F)(F)(F)F)c1 — remaining binding (cell-free assay; competition with immobilised ligand; 0.1 µM): 82.5%
N#Cc1cccc(Nc2nc3cc(C(=O)O)ccc3c3cncnc23)c1 — remaining activity (enzyme activity; inhibitor; radiometric; 1 µM): 55%
O=C(O)[C@H]1[C@H](Cn2nnc3ccccc3c2=O)CC[C@@H]1C(=O)c1ccc(OCCC2CCOCC2)cc1 — remaining binding (cell-free assay; competition with immobilised ligand; 1 µM): 93%
CC/C(=N\NC(=O)NCc1cccc(O)c1)c1ccc(O)c(C)c1O — inhibition (enzyme activity; inhibitor; 0.1 µM): -0.2%
O=C(O)c1ccc2c(c1)nc(Nc1ccc(F)c(Cl)c1)c1ncncc12 — remaining activity (enzyme activity; inhibitor; radiometric; 1 µM): 41%
NS(=O)(=O)c1cc(NC(=O)Cc2ccccc2)ccc1Oc1cccc(Cl)c1 — remaining binding (cell-free assay; competition with immobilised ligand; 1 µM): 100%
O=C(O)c1ccc2c(c1)nc(Nc1ccc(Cl)cc1)c1ncncc12 — remaining activity (enzyme activity; inhibitor; radiometric; 1 µM): 33%
Cn1cnc(Br)c1C1=CN(c2ncnc3[nH]cnc23)CCS1 — inhibition (enzyme activity; inhibitor; radiometric; 2 µM): 98.3%
FC(F)(F)Oc1cccc(-c2cnc3ccc(-c4ccncc4)nn23)c1 — activity vs control (enzyme activity; inhibitor; radiometric; 5 µM): 46%
Cc1ccc(Nc2nccc(N(C)c3ccc4c(C)n(C)nc4c3)n2)cc1S(N)(=O)=O — inhibition (enzyme activity; inhibitor; 10 µM): -3%
O=C(O)c1ccc2c(c1)nc(NCCc1ccccc1)c1ncncc12 — remaining activity (enzyme activity; inhibitor; radiometric; 1 µM): 45%
CS(=O)(=O)CCNCc1ccc(-c2ccc3ncnc(Nc4ccc(OCc5cccc(F)c5)c(Cl)c4)c3c2)o1 — remaining signal (cell-free assay; 0.5 µM): 102%
O=C(O)c1ccc2c(c1)nc(Nc1ccc3ccccc3c1)c1ncncc12 — remaining activity (enzyme activity; inhibitor; radiometric; 1 µM): 1%
CN(C)CC#Cc1ccc(OCCCc2sc(N3CCc4cccc(C(=O)Nc5nc6ccccc6s5)c4C3)nc2C(=O)O)c(F)c1 — remaining binding (cell-free assay; competition with immobilised ligand; 1 µM): 100%
O=C(O)c1ccc2c(c1)nc(NCCc1cccc(Cl)c1)c1ccncc12 — remaining activity (enzyme activity; inhibitor; radiometric; 1 µM): 29%
Cc1ccc(NC(=O)c2ccc(C)c(C(F)(F)F)c2)cc1C#Cc1nn(C2CCC(O)CC2)c2ncnc(N)c12 (stereo not shown) — remaining signal (cell-free assay; 10 µM): 107%
CNCc1ccccc1-c1csc([C@H](C)Nc2nc(C)nc3cc(OC)c(OC)cc23)c1 — remaining binding (cell-free assay; competition with immobilised ligand; 1 µM): 96%
COc1cc(/C=C/C(=O)CC(=O)/C=C/c2ccc(O)c(OC)c2)ccc1O — activity vs control (enzyme activity; inhibitor; 1 µM): 5%
Cc1cc(NC(=O)c2cccc(S(F)(F)(F)(F)F)c2)cc(-n2ccn3nc(-c4cccnc4)cc23)c1 — remaining binding (cell-free assay; competition with immobilised ligand; 1 µM): 100%
O=C(O)c1ccc2c(c1)nc(NCc1ccccc1)c1ccncc12 — remaining activity (enzyme activity; inhibitor; radiometric; 1 µM): 27%
O=C(NCCCC1CCCCC1)c1ccc(CNC(=O)c2cnn(-c3ccccc3)c2C(F)(F)F)cc1 — remaining binding (cell-free assay; competition with immobilised ligand; 0.1 µM): 100%
CNC(=O)c1cc(Oc2ccc(NC(=O)Nc3ccc(Cl)c(C(F)(F)F)c3)cc2)ccn1 — inhibition (enzyme activity; inhibitor; 0.3 µM): -3%
